The EternaBench riboswitch data

System: MS2 coat protein
Assay: apparent Kd, MS2 coat protein; higher = weaker binding; RNA-MaP array; FMN 200 µM where present
Summary of the method: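 Designs on Illumina sequencing-chip clusters, transcribed by stalled E. coli RNA polymerase, were exposed to SNAP-549-labelled MS2 coat protein in doubling steps from 0.7 or 1.5 nM up to 3 µM, without and then with constant ligand. The buffer held 100 mM Tris-HCl pH 7.5, 80 mM KCl, 4 mM MgCl2, BSA, DTT, yeast tRNA and Tween-20. Apparent Kd values are medians of filtered per-cluster binding-curve fits to green signal normalised to red-channel RNA signal and control-cluster median Fmax.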

[1] = designed as: OFF switch for flavin mononucleotide, no ligand
[2] = ligand present: flavin mononucleotide, designed as: OFF switch for flavin mononucleotide
[3] = designed as: ON switch for flavin mononucleotide, no ligand
[4] = ligand present: flavin mononucleotide, designed as: ON switch for flavin mononucleotide

Row | Sequence | apparent Kd [1] [nM] | apparent Kd [2] [nM] | apparent Kd [3] [nM] | apparent Kd [4] [nM]
1 | UCAGUAGAGUCAGGAUAUACGAAAGGCGAUCCAUACAUGAGGAUCACCCAUGUAGAAGGGACUCUACUGUAAGUCGGAAACGAC | 309 | 21.9 |  | 
2 | UUCAGCUCGUCAGGAUAUACGUCACUGCUUCGGCAGUGUGGUAAGAUCACAUGAGGAUCACCCAUGUAGAAGGGACGAGCUGAC | 13.5 | 252 |  | 
3 | CUGUUAUUGAUCCAUUUUUUCAACAUGAGGAUCACCCAUGUGCAGGAUAUCUUGUUUAUUUUCAUCGAGAAGGGCAUAUUCACG | 159 | 196 |  | 
4 | UUGGACGUCGUAGGAUAUGUAGGAUAUUCCUACAUGAGGAUCACCCAUGUUGACAUGGAUGAAGGACAGAAGGACGAUGUCCAU |  |  | 276 | 357
5 | AAACCACAUGAGGAUCACCCAUGUCAAGAGAGACUAGGAUAUCUGAAUUAAUUAAAUUAAGGAGAAGGAGUGAAAA |  |  | 121 | 64.8
6 | UUACUCAUGUAAGGAUAUGCAGCCGUUUCGGCUGCAGAAGGUACUAUAAUACAUGAGGAUCACCCAUGUCUUUUUAAAUUUUAC |  |  | 109 | 35.2
7 | GGUACUCAAAGAGUACCAAUACGAACAUGAGGAUCACCCAUGUAGGAUAUGCUACUCAAAGAGUAGCAGAAGGAUAUGUGUCUA | 16.5 | 17.5 |  | 
8 | GGAUGACAAAGUCAUCCUUAACGAACAUGAGGAUCACCCAUGUAGGAUAUGCUACUCAAAGAGUAGCAGAAGGACAUGUGUCUU | 31.1 | 159 |  | 
9 | CUUAUGUAAGGAUAUCAGUAGUAAAAAAAUAAAAUUACUACUGAGAAGGUACAUGAGGAUCACCCAUGUAUCAA | 27.6 | 30.4 |  | 
10 | GGUGCGUAUGUGAGGAUAUGCUGGUCCUUGGAUCGGCAGAAGGUACAUGAGGAUCACCCAUGUGGUGUCGUUCC | 97.5 | 289 |  | 
11 | CGCUCACAUGAGGAUCACCCAUGUCCUAGGAGGUCAGGAUAUAGCUCGCAUGCGUUGAGGCUAGAAGGGACAGCUG |  |  | 259 | 74.7
12 | CGAUAUGAUAGAGGAUAUGUUUAACAUGAGGAUCACCCAUGUGACAUGGGAUUAAUAUAUAACUUACAGAAGGCUAUUCAAUCG | 34.4 | 52.4 |  | 
13 | CCGCAAAUGUAGGAUAUCGUAUCGGAUACGAUACGAGAAGGGCAUACAUGAGGAUCACCCAUGUGUCCUAGCGG | 14.6 | 15.7 |  | 
14 | UUAUGGAUUACAGGAUAUGUUAGUUUUAAGUGUAUUGGUUAUUACUUAAUUACAGAAGGGUAUUACAUGAGGAUCACCCAUGUA |  |  | 16.4 | 11.8
15 | GCCCGCCUAGCAGGAUAUACAGGUUGGCGGACAUGAGGAUCACCCAUGUAAGGCUACAUACACUUGUAGAAGGGUUGGGUGUCC |  |  | 93.4 | 33.7
16 | GGAUAGGACAGAGGAUAUACGUGCUAGAGAUACUAGCAAAAUUUCCUCACAUGAGGAUCACCCAUGUAGAAGGUUGUCCUAUCG | 5.14 | 11.8 |  | 
17 | GGUUGGCGAGGAUAUACAUGAGGAUCACCCAUGUGAGAGAUACUAGUGAGGUCGAUUGGUAGAAGGCGCUGACA | 108 | 58.6 |  | 
18 | GUGUAGGCAGGAUAUACAUGAGGAUCACCCAUGUGAAUAAGAUAGAAUAAGAUAAAGUGUAGAAGGGUUAGUGU | 40.7 | 32.4 |  | 
19 | UUGAUUAGAAGUUAACAUGAGGAUCACCCAUGUAUUGGAUCAGAGGAUAUGCAUGUUUGAUAGUAGCAGAAGGCUGAUGGUGGA |  |  | 53.5 | 61.6
20 | ACUUGUUAGUAGAAGGUAGUUAUUAUAUUAAUCAUGUAUACAUGAGGAUCACCCAUGUUGAUUUCUAAGGAUAUACAUCGAUAG | 81.4 | 59 |  | 
21 | GGUCGUCAAGUCAGGAUAUCGUAUAGUAGAUAUAACGAGAAGGGACAUGAGGAUCACCCAUGUCGUCUCAUCAG | 19 | 29 |  | 
22 | CCGCAAAUGCAGGAUAUCGUAUCGGAUACGAUACGAGAAGGGCAUACAUGAGGAUCACCCAUGUGUCCUAGCGG | 16.6 | 35.2 |  | 
23 | CCUCCCUGAGGAUAUCCACCCUCAUACAUGAGGAUCACCCAUGUUCAUCCGUGGCUACCCGGAGAAGGCAGCUCUG | 57.8 | 49.7 |  | 
24 | AUUGGUGGUGUAGGAUAUAACAGCAGCUGUGGUACCGUGUGUUAAGGACAUGAGGAUCACCCAUGUUAGAAGGACACUGUCCAG | 436 | 75.8 |  | 
